# H69AR inhibit: blocks growth of human H69AR lung tumor cells; viability, % at 10 µM; hit rate 6% among 85,000; H69AR lung tumor viability, ATP luminescence, 72 h; active compounds read low;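 active = viability at or below 40%; inactive = viability above 40%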;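 note: multidrug resistant small cell line overexpressing MRP-1 efflux transporter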
# HCT116 PTEN-null: suppresses growth of cells with PTEN deletion; hit rate 1.2% among 140,000; viability, % at 10 µM; HCT116 PTEN-null viability, CellTiter-Glo, 60 h; active compounds read low; AID 827;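 active = viability at or below a set limit, 4 SD under the median of all tested compounds, cut at about 3.7% in these data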;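 note: PTEN knockout HCT116 line with beta catenin targeted HCT116 as companion control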
# HCT116 bCat-KO: beta-catenin-lacking colon tumor cell growth suppression. viability, % at 10 µM. hit rate 1.5% among 140,000. AID 818. HCT116 beta-catenin knockout viability, CellTiter-Glo, 60 h; active compounds read low;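 active = viability at or under a set limit, the compound median less 4 SD, cut at about 6% in these data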
# HUVEC inhibit: human endothelial cell proliferation inhibition; HUVEC proliferation, CellTiter-Glo luminescence, 72 h; active compounds read low; viability, % at 10 µM (by protocol); hit rate 1.1% among 86,000; AID 648;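 active = viability at or below 30%; inactive = viability above 30%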
# Pyk2 oligo antag: blocks oligomerization of human Pyk2 in cells. hit rate 0.83% among 99,000. Q293 cells, Pyk2 FERM NanoBiT luminescence; active compounds read low. AID 1347419. z-score (the deposit names both 25 µM and 10 µM). Q14289;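 active = Z-score of -3 or lower, scaled per plate to the spread of control and sample wells; inactive = z-score above -3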;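 note: negative z-score means lost luminescence so less FERM oligomerization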
# Target sequence (Q14289 whole entry, looked up): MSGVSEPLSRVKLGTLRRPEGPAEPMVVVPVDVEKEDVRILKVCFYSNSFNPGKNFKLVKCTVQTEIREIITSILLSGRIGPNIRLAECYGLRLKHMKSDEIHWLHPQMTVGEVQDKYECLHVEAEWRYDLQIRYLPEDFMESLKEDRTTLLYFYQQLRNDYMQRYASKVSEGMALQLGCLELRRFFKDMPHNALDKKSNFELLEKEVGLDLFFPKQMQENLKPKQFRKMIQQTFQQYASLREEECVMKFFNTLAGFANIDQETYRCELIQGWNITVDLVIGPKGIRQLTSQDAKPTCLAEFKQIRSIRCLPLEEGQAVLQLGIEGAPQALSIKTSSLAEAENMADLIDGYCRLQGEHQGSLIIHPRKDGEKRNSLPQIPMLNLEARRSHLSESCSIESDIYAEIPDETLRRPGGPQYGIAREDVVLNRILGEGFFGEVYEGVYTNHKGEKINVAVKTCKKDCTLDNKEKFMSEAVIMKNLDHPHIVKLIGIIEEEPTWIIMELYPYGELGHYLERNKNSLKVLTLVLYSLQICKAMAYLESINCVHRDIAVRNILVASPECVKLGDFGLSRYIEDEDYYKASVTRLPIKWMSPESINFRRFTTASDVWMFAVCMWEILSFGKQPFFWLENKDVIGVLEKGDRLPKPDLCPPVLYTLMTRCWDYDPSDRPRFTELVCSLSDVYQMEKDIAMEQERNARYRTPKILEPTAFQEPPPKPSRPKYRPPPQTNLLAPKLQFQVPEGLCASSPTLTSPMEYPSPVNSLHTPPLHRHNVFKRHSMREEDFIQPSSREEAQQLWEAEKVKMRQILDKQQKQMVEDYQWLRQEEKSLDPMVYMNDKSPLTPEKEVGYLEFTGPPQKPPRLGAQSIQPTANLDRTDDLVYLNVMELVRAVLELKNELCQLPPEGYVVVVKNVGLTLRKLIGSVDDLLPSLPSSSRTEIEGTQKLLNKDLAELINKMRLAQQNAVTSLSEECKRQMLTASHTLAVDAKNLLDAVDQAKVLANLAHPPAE
# Lung fibro prol: blocks proliferation of human lung fibroblasts; LL 47 human lung fibroblast viability, ATP luminescence; active compounds read low; viability, % at 10 µM; hit rate 1.1% among 85,000; AID 719;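 active = viability at or below 50% in the single dose screen; inactive = viability above 50%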;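 note: compound exposure lasted 72 h before the ATP readout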
#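 Material: human LL 47 lung fibroblast cells; quantity: 1,150 cells/well; medium: IMEM plus 15% FBS; doses: 0.1% DMSO in all compound wells; timing: overnight attachment after seeding, then 72 h compound exposure at 37 °C; detection: CellTiter-Glo luminescence; measure: % viability of median cell-only signal; controls: cell-only wells, no compound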
# Numbers stand for hits; - = inactive; . = not tested or not shown. Only a selection was taken, and hits are over-represented in it overall.
SMILES,H69AR inhibit,HCT116 PTEN-null,HCT116 bCat-KO,HUVEC inhibit,Pyk2 oligo antag,Lung fibro prol
COc1cccc(C(=O)Nc2ccc(N3CCN(Cc4ccccc4)CC3)cc2)c1,-,-,-,-,-,-
COc1ccccc1N(O)C1CC(=O)N(c2ccc(Br)cc2)C1=O (stereo not given),-,-,-,-,-,-
CC(C)CCn1c(SCC(N)=O)nc2c1c(=O)n(C)c(=O)n2C,39,-,-,-,.,-
COc1cc(NC(=O)COC(=O)CSc2cc(C)ccc2C)c(C)cc1[N+](=O)[O-],.,-,-,.,.,.
O=c1[nH][nH]c(-c2ccccc2O)c1C(C[N+](=O)[O-])c1ccc(Cl)cc1Cl (stereo not given),.,-,-,.,.,.
CCN(CC)S(=O)(=O)c1cccc(-c2nnc(SCc3nc4ccccc4s3)o2)c1,35.3,-,-,-,-,-
O=[N+]([O-])c1ccc(Oc2cccc(Br)c2)c2ccncc12,18,-,-,-,-,-
O=C(Cn1ncc(Cl)c(Cl)c1=O)c1ccc(Cl)cc1,1.4,2.0,1.7,2.6,-,2.6
CCNc1ccc2noc3c2c1C(=O)c1ccccc1-3,18,-,-,-,-,-
COc1ccc2cc(/C=C/C(=O)c3ccco3)c(Cl)nc2c1,16,-,-,-,.,-
O=C(NNC(=S)NC(=O)c1ccccc1[N+](=O)[O-])c1ccccc1,25,-,-,-,-,-
CC(C)CC(NC(=O)C(NC(=O)C(Cc1ccc(OCc2ccccc2)cc1)NC(=O)OC(C)(C)C)C(C)C)C(N)=O (stereo not given),.,-,5.5,.,.,.
COC(=O)CCC(=O)NC(=S)Nc1cc(Cl)ccc1Cl,.,-,-,.,-,.
Cc1c(C(=O)Nc2ccccc2)sc2nc[nH]c(=O)c12,.,-,-,.,.,.
CCOC(=O)c1cnc(-n2nc(C)cc2C)nc1NC(C)c1ccccc1 (stereo not given),2.0,3.6,2.3,-,-,17
CCOC(=O)C1(Nc2nccs2)Sc2ccccc2NC1=O (stereo not given),16,-,-,-,-,-
CCc1cc2ccc(C)cc2nc1SCC(=O)N1CCN(C(=O)c2ccco2)CC1,36.3,-,-,-,-,-
Cc1cc(S(=O)(=O)N2CCN(Cc3ccc4c(c3)OCO4)CC2)cc(C)c1N1CCCC1=O,-,-,-,19.8,.,-
C[N+](C)(C)CCCCCCCCCC[N+](C)(C)C,-,-,-,-,.,-
CCC(C)Oc1ccccc1C1CC(=O)NC2=C1C(=O)CCC2 (stereo not given),.,-,-,.,-,.
O=[N+]([O-])c1ccc(Oc2ccc(F)cc2)c2ccncc12,24,-,-,-,-,-
Cc1cc(C)cc(NC(=O)NC2CCN(CC(=O)Nc3c(C)cc(C)cc3C)CC2)c1,-,.,.,-,.,-
Cc1cc(C)nc(NC(=O)c2ccc([N+](=O)[O-])o2)n1,.,-,4.2,.,.,.
C=CCN1C(=O)N/C(=C/c2ccccc2OCC(=O)Nc2ccc(F)cc2)C1=O,.,-,-,.,.,.
CCOc1cccc(-c2nnc3sc(-c4cc(OC)c(OC)c(OC)c4)nn23)c1,19,-,-,28,-,-
SMILES,H69AR inhibit,HCT116 PTEN-null,HCT116 bCat-KO,HUVEC inhibit,Pyk2 oligo antag,Lung fibro prol
CCOC(=O)C1=C(c2cccc(Oc3ccccc3)c2)NC(=S)NC1C (stereo not given),.,-,-,.,-,.
CCc1ccc2nc3nc(C)cc(C)c3c(N)c2c1,.,3.2,4.0,.,-,.
CC(C)(C)NC(=O)COC(=O)c1cc(S(=O)(=O)N2CCCCC2)ccc1N1CCOCC1,.,-,-,.,-,.
O=C(NC1CCCCC1)C(c1cccs1)N(C(=O)c1ccccn1)c1ccccc1 (stereo not given),.,-,-,.,.,.
O=c1c2cccnc2[nH]c(=S)n1CCC1=CCCCC1,38,-,-,-,-,-
CCC(C)C(=O)Nc1ccc(OC)cc1[N+](=O)[O-] (stereo not given),.,-,-,.,.,.
O=c1cc(-c2c(F)c(F)c(F)c(F)c2F)oc2ccccc12,.,.,2.2,.,-,.
CC(C)Cn1c2c(c(O)c(C(=O)Nn3c(Cc4ccccc4)nc4ccccc4c3=O)c1=O)CCCC2,.,-,-,.,.,.
Cc1cc(C=O)c(C)n1-c1ccc(Oc2ccc([N+](=O)[O-])cn2)cc1,.,-,-,.,.,.
COc1ccc(N(C(C)=O)S(=O)(=O)c2cccs2)cc1,-,-,-,-,-,-
CCN(CC)S(=O)(=O)c1cccc(-c2nnc(SCCCC(=O)c3ccc(F)cc3)o2)c1,37.5,-,-,-,-,-
COc1ccc(OC)c(/C=N/NC(=O)c2ccc(Cn3cc([N+](=O)[O-])cn3)o2)c1,.,-,-,.,.,.
COc1ccc(S(=O)(=O)NCCc2csc(-c3cccnc3)n2)cc1,-,-,-,-,.,-
CCCCCCC1CCC(C(=O)Nn2c(C)nc3ccccc3c2=O)CC1 (stereo not given),35,-,-,-,-,-
CCn1c2ccccc2c2cc(NC(=O)CSc3nnnn3-c3ccccc3)ccc21,20.2,-,-,-,-,-
Cc1cc(C)c(-n2nnnc2SC(C)C)c(C)c1,.,-,-,.,.,.
C=CCc1cccc([C@@H]2[C@@H](C)CC[C@H]3C(=O)N4[C@@H](c5cc(OC)c(OC)c(OC)c5)c5[nH]c6ccccc6c5C[C@H]4C(=O)N23)c1,.,-,-,.,.,.
CCN1CCN(C(=O)Nc2cccc3ccccc23)CC1,-,-,-,-,-3.2,-
O=C(NC1CCCCC1)C(c1ccco1)N(Cc1cccnc1)C(=O)C1COc2ccccc2O1 (stereo not given),-,-,-,-,-,-
CC(C)Cn1cnc2c(c(-c3ccccc3)c(-c3ccccc3)n2Cc2ccco2)c1=N,1.1,3.0,2.8,2.5,-,3.1
OC1(c2cccc(C(F)(F)F)c2)CCN(c2ncnc3c2[nH]c2ccc(F)cc23)CC1,2.4,2.6,-,6.4,-,-
Cc1ccc(Nc2cc(C)nn2-c2nc(C)cc(C)n2)cc1,14,-,-,-,-,-
Cc1ccc(C)c(-c2nn(-c3cc(N4CCN(CCO)CC4)ccc3[N+](=O)[O-])c(=O)c3ccccc23)c1,.,-,-,.,-,.
COc1ccccc1C(=O)NCC(=O)OC(C)C(=O)NC(=O)NC1CCCCC1 (stereo not given),.,-,-,.,-,.
CCOC(=O)Cc1cc(=O)n2[nH]c(-c3ccccc3)cc2n1,-,-,-,-,-,-
OC(C#Cc1ccccn1)c1cccs1 (stereo not given),13,-,-,7.9,-,-
Cc1ccc(S(=O)(=O)N(C)C)cc1NC(=O)CSc1ncc(C(F)(F)F)cc1Cl,.,-,1.3,.,.,.
Nc1nc(Nc2cccc3ccccc23)nc(C2CCCC2=O)n1 (stereo not given),0.8,-,-,14.8,.,-
